Measurements taken from ChEMBL document CHEMBL1139669, “8-Fluoroimidazo[1,2-a]pyridine: synthesis, physicochemical properties and evaluation as a bioisosteric replacement for imidazo[1,2-a]pyrimidine in an allosteric modulator ligand of the GABA A receptor” (Bioorg Med Chem Lett, 2006).

Legend:
[1] = molecular target: T1, GABA-A receptor; alpha-1/beta-3/gamma-2 (Homo sapiens) (UniProt P14867+P18507+P28472); test: Efficacy against GABA-Aalpha1 receptor plus beta-3-gamma-2 expressed in mouse L(tk-) cells relative to chlorodiazepoxide by electrophysiology method; assay type: functional, cell-based
Method in brief: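 Human GABA-A α1β3γ2 receptors stably expressed in mouse LTK fibroblasts. Electrophysiology measured maximum modulation of the GABA EC20 response, expressed relative to the maximal response of the full agonist chlordiazepoxide. Means of at least 5 determinations.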

[2] = molecular target: T2, GABA-A receptor; alpha-1/beta-3/gamma-2 (Homo sapiens, UniProt P14867+P18507+P28472); test: Displacement of [3H]Ro 15-1788 from human GABA-Aalpha1 receptor plus beta-3-gamma-2 expressed in mouse L(tk-) cells; assay type: cell-based
T2 sequence (P14867 whole entry): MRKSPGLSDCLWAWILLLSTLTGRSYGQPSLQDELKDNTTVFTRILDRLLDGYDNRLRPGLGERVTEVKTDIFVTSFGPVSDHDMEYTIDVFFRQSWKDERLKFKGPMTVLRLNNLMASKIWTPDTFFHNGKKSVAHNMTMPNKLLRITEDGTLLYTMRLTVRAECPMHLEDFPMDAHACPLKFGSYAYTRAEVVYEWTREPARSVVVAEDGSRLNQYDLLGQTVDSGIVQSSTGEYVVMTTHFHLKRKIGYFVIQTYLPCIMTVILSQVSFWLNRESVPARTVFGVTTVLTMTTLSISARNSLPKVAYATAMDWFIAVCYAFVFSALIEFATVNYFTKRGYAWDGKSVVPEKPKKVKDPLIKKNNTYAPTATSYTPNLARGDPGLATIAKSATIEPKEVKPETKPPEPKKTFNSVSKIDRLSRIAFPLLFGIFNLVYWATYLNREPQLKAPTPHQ
T2 sequence (P18507 whole entry): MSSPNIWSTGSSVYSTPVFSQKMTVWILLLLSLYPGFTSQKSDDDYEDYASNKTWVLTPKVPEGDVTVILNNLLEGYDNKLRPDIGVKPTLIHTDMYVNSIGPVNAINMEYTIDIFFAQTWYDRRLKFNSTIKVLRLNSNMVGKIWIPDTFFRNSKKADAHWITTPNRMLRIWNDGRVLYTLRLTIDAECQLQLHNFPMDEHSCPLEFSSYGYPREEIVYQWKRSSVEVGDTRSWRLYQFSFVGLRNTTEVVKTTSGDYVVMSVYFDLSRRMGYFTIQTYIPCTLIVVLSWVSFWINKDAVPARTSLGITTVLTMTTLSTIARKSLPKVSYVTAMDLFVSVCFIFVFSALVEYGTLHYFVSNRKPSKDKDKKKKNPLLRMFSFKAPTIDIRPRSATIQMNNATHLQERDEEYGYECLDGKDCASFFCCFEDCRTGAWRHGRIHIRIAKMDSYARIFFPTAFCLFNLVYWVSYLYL
T2 sequence (P28472 whole entry): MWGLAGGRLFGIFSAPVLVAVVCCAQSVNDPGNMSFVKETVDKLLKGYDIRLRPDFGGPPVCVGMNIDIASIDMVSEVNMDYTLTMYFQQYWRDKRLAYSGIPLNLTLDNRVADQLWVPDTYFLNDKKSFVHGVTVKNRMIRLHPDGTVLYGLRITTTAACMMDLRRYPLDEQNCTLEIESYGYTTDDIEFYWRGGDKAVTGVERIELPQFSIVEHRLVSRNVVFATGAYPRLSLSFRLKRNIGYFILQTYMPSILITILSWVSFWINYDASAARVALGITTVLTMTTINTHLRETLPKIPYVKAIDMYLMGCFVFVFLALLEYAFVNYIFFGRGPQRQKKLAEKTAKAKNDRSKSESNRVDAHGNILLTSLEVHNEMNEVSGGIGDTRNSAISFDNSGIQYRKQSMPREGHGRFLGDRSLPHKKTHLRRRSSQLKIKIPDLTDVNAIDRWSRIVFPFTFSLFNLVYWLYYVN
Method in brief: (§1)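 Competition binding against [³H]Ro15-1788 used at twice its Kd, with human GABA-A αxβ3γ2 receptors (α1 or α3) stably expressed in mouse LTK fibroblasts. Ki was calculated by Cheng-Prusoff from the inhibition curves. Values are means of three determinations.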

[3] = molecular target: T3, GABA-A receptor; alpha-3/beta-3/gamma-2 (Homo sapiens, UniProt P18507+P28472+P34903); test: Displacement of [3H]Ro 15-1788 from human GABA-Aalpha3 receptor plus beta-3-gamma-2 expressed in mouse L(tk-) cells; assay type: cell-based; method in brief: as §1
T3 sequence (P18507 whole entry): T2 sequence (P18507 whole entry)
T3 sequence (P28472 whole entry): T2 sequence (P28472 whole entry)
T3 sequence (P34903 whole entry): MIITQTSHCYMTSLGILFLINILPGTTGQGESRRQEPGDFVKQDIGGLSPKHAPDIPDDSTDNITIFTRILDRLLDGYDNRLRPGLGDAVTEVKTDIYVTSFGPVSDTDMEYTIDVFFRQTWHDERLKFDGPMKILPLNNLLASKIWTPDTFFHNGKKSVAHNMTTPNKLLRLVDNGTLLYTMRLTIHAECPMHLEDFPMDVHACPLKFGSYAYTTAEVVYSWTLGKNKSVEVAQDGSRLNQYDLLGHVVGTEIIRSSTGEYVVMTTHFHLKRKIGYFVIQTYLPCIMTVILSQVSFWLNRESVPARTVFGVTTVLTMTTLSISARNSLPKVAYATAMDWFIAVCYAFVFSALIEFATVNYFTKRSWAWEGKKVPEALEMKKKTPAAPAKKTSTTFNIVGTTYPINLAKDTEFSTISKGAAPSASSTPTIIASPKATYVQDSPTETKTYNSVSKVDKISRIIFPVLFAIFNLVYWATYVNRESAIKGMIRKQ

[4] = molecular target: GABA-A receptor; alpha-3/beta-3/gamma-2 (Homo sapiens) (UniProt P18507+P28472+P34903); test: Efficacy against GABA-Aalpha3 receptor plus beta-3-gamma-2 expressed in mouse L(tk-) cells relative to chlorodiazepoxide by chlorine flux assay; assay type: functional, cell-based
Method in brief: (§2)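 Human GABA-A αxβ3γ2 receptors (α1 or α3) stably expressed in mouse LTK fibroblasts. ³⁶Cl⁻ flux assay with drug at 1000× Ki and GABA at EC20. Efficacy expressed relative to the maximal response of the full agonist chlordiazepoxide. Means of at least 7 determinations.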

[5] = Distribution coefficient, log D at pH 7.4; assay type: physicochemical; details: octanol/water
Method in brief: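 Shake-flask partitioning between octanol and pH 7.4 aqueous buffer, shaken 20 min. logD7.4 is taken as the ratio of concentrations in octanol and in buffer.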

[6] = Dissociation constant, pKa of the compound; assay type: physicochemical
Method in brief: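 pKa determined from changes in the UV chromophore during a pH titration.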

[7] = molecular target: T1, GABA-A receptor; alpha-1/beta-3/gamma-2 (Homo sapiens); test: Efficacy against GABA-Aalpha1 receptor plus beta3gamma2 expressed in mouse L(tk-) cells relative to chlorodiazepoxide by chlorine flux assay; assay type: functional, cell-based; method in brief: as §2

Compound | Efficacy [1] [%] | Ki [2] [nM] | Ki [3] [nM] | Efficacy [4] [%] | logD [5] | pKa [6] | Efficacy [7] [%]
CC(C)(O)c1ccn2c(-c3ccc(F)c(-c4ccccc4C#N)c3)cnc2n1 | 60 | 0.71 | 0.47 | 79 |  |  | 
c1ccn2ccnc2c1 |  |  |  |  | 0.8 | 6.9 | 
Fc1cccn2ccnc12 |  |  |  |  | 0.9 | 4.9 | 
CC(C)(O)c1ccn2c(-c3ccc(F)c(-c4ccccc4C#N)c3)cnc2c1F | 34 | 0.2 | 0.32 | 104 |  |  | 
c1cnc2nccn2c1 |  |  |  |  | -0.2 | 4.9 | 
CC(C)(O)c1ccn2ccnc2c1 |  |  |  |  | 0.6 | 7.2 | 
CC(C)(O)c1ccn2c(-c3ccc(F)c(-c4ccccc4C#N)c3)cnc2c1 |  | 4.35 | 5.16 | 61 |  |  | 35
CC(C)(O)c1ccn2ccnc2c1F |  |  |  |  | 1.1 | 5.4 | 
CC(C)(O)c1ccn2ccnc2n1 |  |  |  |  | 0.1 | 5.4 | 
